In ChEMBL document CHEMBL1158700, “Phenolic constituents of the rhizomes of the Thai medicinal plant Belamcanda chinensis with proliferative activity for two breast cancer cell lines” (2005):

Legend:
Type in all cases: functional
T47D [1] = assay: Estrogenic activity in human T47D cells assessed as drug level causing stimulation of cell proliferation equivalent to 100 pM estradiol by alamar blue assay
Summary of the method: (§1)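 T47D cells were grown in RPMI-1640 with pyruvate, NEAA, glutamine and 10% FBS, then plated at 1 × 10^4 cells/well in phenol red-free RPMI with 5% DCC-treated FBS. Compounds were added in DMSO (1% DMSO control) and incubated 96 h at 37 °C, 5% CO2, alongside serial estradiol. Alamar Blue was read after 3 h (ex 530/em 590 nm). Values came from linear regression over ≥5 concentrations, quadruplicate.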

MCF7 [2] = assay: Estrogenic activity in human MCF7 cells assessed as drug level causing stimulation of cell proliferation equivalent to 10 pM estradiol by alamar blue assay
Summary of the method: (§2)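 MCF-7 cells were maintained in MEM with 6 ng/mL insulin, pyruvate, NEAA, glutamine and 10% FBS. For the assay, 1 × 10^4 cells/well went into phenol red-free RPMI with 5% DCC-treated FBS. Compounds were given in DMSO (control 1% DMSO) at 10 nM–100 µM for 96 h at 37 °C. Estradiol dilutions served as reference. Read-out: Alamar Blue, 3 h, fluorescence ex 530/em 590 nm. Values came from linear regression, ≥5 concentrations, quadruplicate.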

T47D [3] = assay: Estrogenic activity in human T47D cells assessed as drug level causing stimulation of cell proliferation equivalent to 10 pM estradiol by alamar blue assay; summary of the method: as §1
MCF7 [4] = assay: Estrogenic activity in human MCF7 cells assessed as drug level causing stimulation of cell proliferation equivalent to 100 pM estradiol by alamar blue assay; summary of the method: as §2

SMILES	Activity (T47D [1])	Activity (MCF7 [2])	Activity (T47D [3])	Activity (MCF7 [4])
O=C(Cc1cc(O)cc(O)c1)c1ccc(O)cc1 [BELAMPHENONE]	37.1 µM	0.8 µM	0.09 µM	12.8 µM
O=c1c(-c2ccc(O)cc2)coc2cc(O)cc(O)c12 [GENISTEIN]	0.009 µM	0.003 µM	0.001 µM	0.013 µM
O=C(c1ccc(O)cc1)c1c(O)cc(O)cc1O [IRIFLOPHENONE]	–	0.7 µM	4.9 µM	6.8 µM
COc1c(O)cc2occ(-c3ccc(O)c(O)c3)c(=O)c2c1O [IRILIN D]	–	5.6 µM	–	12.7 µM
COc1cc(-c2coc3cc4c(c(OC)c3c2=O)OCO4)cc(OC)c1OC [IRISFLORENTIN]	–	50.3 µM	–	–
COc1ccc(-c2coc3cc(O[C@@H]4O[C@H](CO)[C@@H](O)[C@H](O)[C@H]4O)c(OC)c(O)c3c2=O)cc1O [IRISTECTORIN A]	–	26.1 µM	–	–
COc1cc(-c2coc3cc(O[C@@H]4O[C@H](CO)[C@@H](O)[C@H](O)[C@H]4O)c(OC)c(O)c3c2=O)ccc1O [IRISTECTORIN B]	–	77.3 µM	–	–
Oc1ccc(/C=C/c2cc(O)cc(O)c2)cc1 [RESVERATROL]	–	1.6 µM	0.03 µM	–
COc1c(O[C@@H]2O[C@H](CO)[C@@H](O)[C@H](O)[C@H]2O)cc2occ(-c3ccc(O)cc3)c(=O)c2c1O [TECTORIDIN]	–	0.02 µM	0.2 µM	0.08 µM
COc1c(O)cc2occ(-c3ccc(O)cc3)c(=O)c2c1O [TECTORIGENIN]	0.5 µM	0.3 µM	0.04 µM	1 µM
